Data set [1] relates to Rattus norvegicus. As to the kind of experiment: Amount of [125I]- remaining in blood 10 min after administration of 0.65 nmol of compound/ug of [125I]- LDL protein in rats preinjected with Gal-N-Ac 110 mg. It is filed as ADME, organism-based. The note with it: in vivo. In a few lines: (§1)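 110 mg 2-acetamido-2-deoxygalacto- or -glucopyranose was injected iv 1 min before the 125I-LDL, which had been preincubated 10 min at room temperature with compound (13 μg per 20 μg LDL-protein). Rats were pentobarbital-anesthetized males. Blood was taken at 10 min, and the liver was perfused with Ca2+-free Hanks and excised. Samples were γ-counted; blood totals assume 4 mL serum/100 g body weight; values are % injected dose.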

For data set [2], the species on record is Rattus norvegicus. As to the kind of experiment: Amount of 14C remaining in blood 120 min after injection of 0 mol of [14C]- sucrose containing liposomes with compound. The data set is classed as ADME, organism-based. The note with it: 2 h.
Data set [3] is filed under the species Rattus norvegicus. As to the kind of experiment: Amount of 14C remaining in blood 120 min after injection of 0.1 mol of [14C]- sucrose containing liposomes with compound. The data set is classed as ADME, organism-based. The following applies: 2 h.
The test system of data set [4] is Rattus norvegicus. As to the kind of experiment: Amount of [125I]- remaining in blood 10 min after administration of 0 nmol of compound/ug of [125I]- LDL protein. It is filed as ADME, organism-based. A digest of the protocol:
(§2)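 Human LDL (d 1.019–1.063) was labeled with 125I. 20 μg LDL-protein was mixed with 0, 5 or 13 μg compound in water for 10 min at room temperature, then given iv to pentobarbital-anesthetized male rats. At 10 min, blood was taken by aortic puncture and the liver perfused via the portal vein (Ca2+-free Hanks, 14 mL/min, 8 min), then excised. Samples were γ-counted; results are % injected dose.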

Data set [5] concerns Rattus norvegicus. The data set is described as follows: Amount of [125I]- remaining in blood 10 min after administration of 0.05 nmol of compound/ug of [125I]- LDL protein. The data set is classed as ADME, organism-based.
Data set [6] has as its system Rattus norvegicus. The data set is described as follows: Amount of [125I]- remaining in blood 10 min after administration of 0.25 nmol of compound/ug of [125I]- LDL protein. It is filed as ADME, organism-based. A digest of the protocol:
as §2

For data set [7], the system named is Rattus norvegicus. The data set is described as follows: Amount of [125I]- remaining in blood 10 min after administration of 0.65 nmol of compound/ug of [125I]- LDL protein. It is filed as ADME, organism-based. A digest of the protocol: as §2
In data set [8] the test system is Rattus norvegicus. As to the kind of experiment: Amount of [125I]- remaining in blood 10 min after administration of 0.65 nmol of compound/ug of [125I]- LDL protein in rat preinjected with Glc-N-Ac 110 mg. The note with it: in vivo. It is filed as ADME, organism-based. In a few lines: as §1
The nature of data set [9]: [125I]- uptake in liver after perfusion on administration of 0 nmol of compound/ug of [125I]- LDL protein. The data set is classed as ADME, tissue-based. The following applies: rat. A digest of the protocol:
as §2

The nature of data set [10]: [125I]- uptake in liver after perfusion on administration of 0.05 nmol of compound/ug of [125I]- LDL protein. It is filed as ADME, tissue-based. The following applies: rat.
Data set [11] is described as follows: [125I]- uptake in liver after perfusion on administration of 0.25 nmol of compound/ug of [125I]- LDL protein. It is filed as ADME, tissue-based. The note with it: rat. A digest of the protocol: as §2
A short description of data set [12]: [125I]- uptake in liver after perfusion on administration of 0.65 nmol of compound/ug of [125I]- LDL protein. The data set is classed as ADME, tissue-based. The note with it: rat. In a few lines:
as §2

A short description of data set [13]: [125I]- uptake in liver after perfusion on administration of 0.65 nmol of compound/ug of [125I]- LDL protein in rats preinjected with Gal-N-Ac 110 mg. The data set is classed as ADME, tissue-based. The note with it: rat, in vivo. In a few lines:
as §1

Data set [14] is described as follows: [125I]- uptake in liver after perfusion on administration of 0.65 nmol of compound/ug of [125I]- LDL protein in rats preinjected with Glc-N-Ac 110 mg. It is filed as ADME, tissue-based. The following applies: rat, in vivo. A digest of the protocol: as §1
Data set [15] in a line: 14C uptake in liver after perfusion on administration of 0 mol of [14C]- sucrose containing liposomes with compound. The data set is classed as ADME. The following applies: rat.
The nature of data set [16]: 14C uptake in liver after perfusion on administration of 0.1 mol of [14C]- sucrose containing liposomes with compound. The data set is classed as ADME. The note with it: rat.

Structures are written as SMILES.

On to `CC(C)CCC[C@@H](C)[C@H]1CC[C@H]2[C@@H]3CC=C4C[C@@H](OC(=O)CCC(=O)NCC(=O)NC(CO[C@@H]5O[C@H](CO)[C@H](O)[C@H](O)[C@H]5O)(CO[C@@H]5O[C@H](CO)[C@H](O)[C@H](O)[C@H]5O)CO[C@@H]5O[C@H](CO)[C@H](O)[C@H](O)[C@H]5O)CC[C@]4(C)[C@H]3CC[C@]12C`, for which the Activity in data set [1] came out at 94%; in data set [2] it was 82%; in data set [3], 48%; in data set [4] it was 97%; in [5], 96%; in [6], 57%. The Activity in data set [7] turned out to be 23%; in data set [8] it was 27%; in [9] it was 1.9%; in data set [10], 2%; in data set [11], 33%; in data set [12] it was 41%. Further, the Activity in data set [13] was found to be 3.2%; in data set [14], 39%; in data set [15], 3%; in [16] it was 48%.

The values are drawn from ChEMBL document CHEMBL1122613, “A water-soluble cholesteryl-containing trisgalactoside: synthesis, properties, and use in directing lipid-containing particles to the liver” (J Med Chem, 1984).
